Measurements taken from ChEMBL document CHEMBL2093137, “WHO-TDR NTD Screening”.
≈ marks a conversion by molar mass, not a printed value.

How the values were obtained:
[1] = tested on: Schistosoma mansoni; test: (§1) WHO-TDR: Schistosomiasis; format: functional, organism-based
Procedure, shortened: (§2)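 Larval and/or adult Schistosoma mansoni (Puerto Rican strain) were tested whole against 10,000 diverse compounds from Life Chemicals. The procedure was a previously published standard one, using a reference drug as positive control. Results are expressed as percent inhibition and IC50.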

[2] = tested on: Trypanosoma cruzi; test: WHO-TDR: Chagas disease; format: functional, organism-based, Homo sapiens; settings: MRC5
Procedure, shortened: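 Each IC50 reflects antiparasitic potency against intracellular amastigotes of Trypanosoma cruzi Tulahuen CL2 beta-galactosidase strain. These were cultured in MRC-5SV2 human lung fibroblasts and exposed to a 10,000-compound diverse Life Chemicals library screened according to published standard procedures with a reference drug as positive control.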

[3] = tested on: Schistosoma mansoni; test: as §1; format: functional; set-up: concentration or dose not given beside the values; procedure, shortened: as §2
[4] = tested on: Leishmania infantum; test: WHO-TDR: Leishmaniasis; format: functional, organism-based, Mus musculus; settings: Macrophage
Procedure, shortened: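 Values are IC50 figures for antiparasitic potency. They come from a whole-organism screen of a 10,000-compound diverse Life Chemicals library against Leishmania infantum MHOM/MA(BE)/67 amastigotes inside murine peritoneal macrophage host cells.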

[5] = tested on: Trypanosoma brucei brucei; test: WHO-TDR: Human African Trypanosomiasis (HAT); format: functional, organism-based; settings: Squib-427
Procedure, shortened: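 Values are IC50 figures for antiparasitic potency. They come from a whole-organism screen of 10,000 diverse Life Chemicals compounds against bloodstream-form Trypanosoma brucei (Squib 427 strain).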

[6] = tested on: Onchocerca ochengi; test: (§3) WHO-TDR: Onchocerciasis; format: functional; set-up: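 at 12.5 µM on microfilariae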
Procedure, shortened: (§4)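 Onchocerca ochengi or Onchocerca lienalis, animal pathogens used as surrogates for the human parasite, were screened as whole microfilariae against a 10,000-compound diverse library from Life Chemicals. The reported measures of activity are percent inhibition and IC50.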

[7] = tested on: Brugia malayi; test: (§5) WHO-TDR: Lymphatic Filariasis; format: functional; set-up: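 tested at 10 µM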
Procedure, shortened: (§6)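 Percent inhibition and IC50 describe activity against Brugia malayi microfilariae in a whole-organism screen. The screen used previously published standard procedures with reference drugs as positive controls. Compounds came from a diverse Life Chemicals library of 10,000, filtered for drug-likeness and reactive groups.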

[8] = WHO-TDR: Cytotoxicity; format: toxicity, cell-based; settings: human, MRC5 cells
[9] = tested on: Plasmodium falciparum K1; test: WHO-TDR: Malaria; format: functional, organism-based, Homo sapiens; settings: Erythrocyte
Procedure, shortened: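 Values are IC50 figures for antiplasmodial potency. They come from a whole-organism screen of 10,000 diverse Life Chemicals compounds against Plasmodium falciparum K1 growing inside human red blood cells, run by previously published standard procedures.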

[10] = tested on: Brugia malayi; test: as §5; format: functional, organism-based; procedure, shortened: as §6
[11] = tested on: Brugia malayi; test: as §5; format: functional; set-up: concentration or dose not given beside the values; procedure, shortened: as §6; remark: listed apart in the source
[12] = tested on: Onchocerca lienalis; test: as §3; format: functional; set-up: concentration or dose not given beside the values; procedure, shortened: as §4;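 further: at 12.5 µM on microfilariae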

SMILES	IC50 [1]	IC50 [2]	% Inhibition [3]	IC50 [4]	IC50 [5]	% Inhibition [6]	% Inhibition [7]	IC50 [8]	IC50 [9]	IC50 [10]	% Inhibition [11]	% Inhibition [12]
O=C(Cc1csc(NC(=O)C2CCC(=O)N2)n1)NCc1ccccn1 (centres undefined)	2.48 mg/L (≈ 6.9 µM)	> 10.8 mg/L	100%	> 10.8 mg/L	> 10.8 mg/L	0%	20%	> 10.8 mg/L	> 10.8 mg/L			
CCOC(=O)c1ccc(NC(=O)CSc2c(C)[nH]c3ccccc23)cc1		3.49 mg/L (≈ 9.49 µM)	0%	> 11.1 mg/L	3.67 mg/L (≈ 9.95 µM)		100%	> 11.1 mg/L	> 11.1 mg/L	6.05 µM	0%	46.7%
COC(=O)c1ccc(COc2cccc3c2CCN(Cc2ccc(Cl)cc2)C3=O)o1		3.19 mg/L (≈ 7.49 µM)	0%	> 12.8 mg/L	0.772 mg/L (≈ 1.81 µM)		100%	> 12.8 mg/L	4.84 mg/L (≈ 11.4 µM)	4.61 µM	12.5%	20%
COc1ccccc1C(=O)NCCSc1c(-c2ccccc2)[nH]c2ccccc12		2.91 mg/L (≈ 7.24 µM)	0%	> 12.1 mg/L	4.03 mg/L (≈ 10 µM)		100%	> 12.1 mg/L	5.19 mg/L (≈ 12.9 µM)	4.61 µM	25%	0%
O=C(O)CCC(=O)Nc1ccc(Br)cc1		> 8.16 mg/L	0%	> 8.16 mg/L	> 8.16 mg/L		100%	> 8.16 mg/L	> 8.16 mg/L	6.6 µM	0%	0%
O=C(NCCOc1ccc2nnc(-c3ccccc3)n2n1)c1ccccc1C(F)(F)F	3.38 mg/L (≈ 7.91 µM)	> 12.8 mg/L	100%	> 12.8 mg/L	> 12.8 mg/L	0%	33.33%	> 12.8 mg/L	> 12.8 mg/L			
O=C(c1ccccc1F)N1CCN(c2ccc(-c3ccccn3)nn2)CC1	2.36 mg/L (≈ 6.49 µM)	0.375 mg/L (≈ 1.03 µM)	100%	> 10.9 mg/L	1.59 mg/L (≈ 4.37 µM)	100%	33.33%	2.77 mg/L (≈ 7.63 µM)	0.396 mg/L (≈ 1.09 µM)			
CCOC(=O)c1oc2ccccc2c1NC(=O)c1cc(C)no1	2.21 mg/L (≈ 7.03 µM)	> 9.43 mg/L	100%	> 9.43 mg/L	> 9.43 mg/L	0%	20%	> 9.43 mg/L	> 9.43 mg/L			
C#CCn1/c(=N\C(=O)c2cc(C)no2)sc2cc(S(N)(=O)=O)ccc21	3.16 mg/L (≈ 8.39 µM)	> 11.3 mg/L	100%	> 11.3 mg/L	> 11.3 mg/L	0%	0%	> 11.3 mg/L	> 11.3 mg/L			
COc1ccc(C(=O)Nc2nnc(SCC(=O)Nc3cc(C(F)(F)F)ccc3Cl)s2)cc1OC		> 16 mg/L	0%	> 16 mg/L	> 16 mg/L		100%	> 16 mg/L	> 16 mg/L	5.95 µM	0%	26.67%
COc1ccc(Cl)cc1C(=O)NCCOc1ccc2nnc(-c3ccc(F)cc3)n2n1	3.58 mg/L (≈ 8.1 µM)	> 13.3 mg/L	100%	4.29 mg/L (≈ 9.71 µM)	> 13.3 mg/L	0%	33.33%	> 13.3 mg/L	> 13.3 mg/L			
CCN1CCc2c(sc(NC(=O)c3ccc(S(=O)(=O)N4CC5(C)CC4CC(C)(C)C5)cc3)c2C(N)=O)C1 (centres undefined)		3.2 mg/L (≈ 5.88 µM)	0%	5.29 mg/L (≈ 9.71 µM)	3.82 mg/L (≈ 7.01 µM)		100%	3.41 mg/L (≈ 6.26 µM)	5.59 mg/L (≈ 10.3 µM)	3.54 µM	0%	6.7%
COc1cccc(C(=O)Nc2nnc(SCc3ccc(Br)cc3)s2)c1		> 13.1 mg/L	0%	> 13.1 mg/L	> 13.1 mg/L		100%	> 13.1 mg/L	> 13.1 mg/L	1.77 µM	33.33%	0%
